Measurements from ChEMBL document CHEMBL1135421, “2-(Anilinomethyl)imidazolines as alpha1 adrenergic receptor agonists: the discovery of alpha1a subtype selective 2'-alkylsulfonyl-substituted analogues” (J Med Chem, 2002).
Where “and” joins values, the source holds several entries; their conditions need not be identical. Identical values can stand only once.

What was measured:
[1] = molecular target: T1, Alpha-2A adrenergic receptor (Homo sapiens) (UniProt P08913); experiment: Efficacy as percentage of the maximal effect observed for nonselective agonist UK-14304 in CHO cells expressing human Alpha-2A adrenergic receptor; format: functional, cell-based
T1 sequence (whole entry): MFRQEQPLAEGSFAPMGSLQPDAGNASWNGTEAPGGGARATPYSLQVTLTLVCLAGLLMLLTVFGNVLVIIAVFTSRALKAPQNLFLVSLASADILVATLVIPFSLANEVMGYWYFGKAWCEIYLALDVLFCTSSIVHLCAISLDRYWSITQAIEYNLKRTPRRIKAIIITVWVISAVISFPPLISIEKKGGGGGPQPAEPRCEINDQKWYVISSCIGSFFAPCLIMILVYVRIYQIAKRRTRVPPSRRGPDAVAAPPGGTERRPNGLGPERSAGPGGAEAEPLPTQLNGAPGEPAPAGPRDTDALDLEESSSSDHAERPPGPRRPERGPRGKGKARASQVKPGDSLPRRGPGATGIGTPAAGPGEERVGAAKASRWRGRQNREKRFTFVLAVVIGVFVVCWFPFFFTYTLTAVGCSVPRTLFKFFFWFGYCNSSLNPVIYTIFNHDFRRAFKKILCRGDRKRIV

[2] = molecular target: T2, Alpha-1B adrenergic receptor (Homo sapiens, UniProt P35368); experiment: Agonist potency at Alpha-1B adrenergic receptor expressed in rat-1 fibroblasts; format: functional
T2 sequence (P35368 whole entry): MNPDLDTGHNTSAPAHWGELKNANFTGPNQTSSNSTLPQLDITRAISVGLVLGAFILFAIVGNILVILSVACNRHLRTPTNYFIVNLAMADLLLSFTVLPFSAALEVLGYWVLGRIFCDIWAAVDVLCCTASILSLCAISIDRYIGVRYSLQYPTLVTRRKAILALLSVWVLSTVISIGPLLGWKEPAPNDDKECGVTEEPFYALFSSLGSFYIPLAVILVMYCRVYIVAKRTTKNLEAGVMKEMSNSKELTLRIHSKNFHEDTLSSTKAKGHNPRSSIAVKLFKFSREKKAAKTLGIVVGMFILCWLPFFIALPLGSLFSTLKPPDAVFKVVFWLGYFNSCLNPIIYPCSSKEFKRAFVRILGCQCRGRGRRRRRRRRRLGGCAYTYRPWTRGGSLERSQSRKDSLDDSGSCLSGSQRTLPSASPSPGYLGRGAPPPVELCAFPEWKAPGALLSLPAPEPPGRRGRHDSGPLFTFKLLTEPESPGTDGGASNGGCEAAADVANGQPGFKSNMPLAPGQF

[3] = molecular target: T3, Alpha-1D adrenergic receptor (Homo sapiens, UniProt P25100); experiment: Agonist potency at Alpha-1D adrenergic receptor assayed in rat-1 fibroblasts expressing human Alpha-1D adrenergic receptor; format: functional
T3 sequence (P25100 whole entry): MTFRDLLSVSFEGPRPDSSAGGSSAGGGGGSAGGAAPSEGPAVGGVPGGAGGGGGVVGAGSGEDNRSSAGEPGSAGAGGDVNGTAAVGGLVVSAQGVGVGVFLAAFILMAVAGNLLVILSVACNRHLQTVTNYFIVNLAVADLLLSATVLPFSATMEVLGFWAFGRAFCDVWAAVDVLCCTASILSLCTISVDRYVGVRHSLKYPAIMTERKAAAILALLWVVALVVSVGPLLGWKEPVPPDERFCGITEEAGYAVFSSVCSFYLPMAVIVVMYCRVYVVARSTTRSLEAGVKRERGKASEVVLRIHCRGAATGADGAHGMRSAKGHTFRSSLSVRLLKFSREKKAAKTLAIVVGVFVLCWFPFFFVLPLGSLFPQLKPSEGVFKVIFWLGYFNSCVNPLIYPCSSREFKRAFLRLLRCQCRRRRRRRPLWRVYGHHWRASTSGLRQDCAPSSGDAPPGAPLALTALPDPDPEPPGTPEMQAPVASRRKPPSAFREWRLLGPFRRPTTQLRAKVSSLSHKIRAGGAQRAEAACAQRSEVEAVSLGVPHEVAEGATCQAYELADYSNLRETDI
Outline: (§1)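 Rat-1 fibroblasts expressing human α1a/α1b/α1d, grown in DMEM with 10% heat-inactivated FBS and 0.6 mg/mL G418, plated 6000 cells/well and cultured 48 h at 37 °C. Loaded 2 h at 37 °C with Calcium Green (4 μM), 0.2% pluronic acid and 2.5 mM probenecid in HEPES buffer pH 7.4. FLIPR read at room temperature: 10 s baseline, then 50 s after compound. 11-point curves as % of 40 μM phenylephrine response, top concentration typically 5 μM.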

[4] = molecular target: T4, Alpha-2A adrenergic receptor (Homo sapiens, UniProt P08913); experiment: Agonist potency at Alpha-2A stably expressed in CHO cells.; format: functional, cell-based
T4 sequence (P08913 whole entry): T1 sequence (whole entry)

[5] = molecular target: T5, Alpha-2C adrenergic receptor (Homo sapiens, UniProt P18825); experiment: Agonist potency at Alpha-2C adrenergic receptor assayed in CHO cells expressing human Alpha-2C adrenergic receptor; format: functional, cell-based
T5 sequence (P18825 whole entry): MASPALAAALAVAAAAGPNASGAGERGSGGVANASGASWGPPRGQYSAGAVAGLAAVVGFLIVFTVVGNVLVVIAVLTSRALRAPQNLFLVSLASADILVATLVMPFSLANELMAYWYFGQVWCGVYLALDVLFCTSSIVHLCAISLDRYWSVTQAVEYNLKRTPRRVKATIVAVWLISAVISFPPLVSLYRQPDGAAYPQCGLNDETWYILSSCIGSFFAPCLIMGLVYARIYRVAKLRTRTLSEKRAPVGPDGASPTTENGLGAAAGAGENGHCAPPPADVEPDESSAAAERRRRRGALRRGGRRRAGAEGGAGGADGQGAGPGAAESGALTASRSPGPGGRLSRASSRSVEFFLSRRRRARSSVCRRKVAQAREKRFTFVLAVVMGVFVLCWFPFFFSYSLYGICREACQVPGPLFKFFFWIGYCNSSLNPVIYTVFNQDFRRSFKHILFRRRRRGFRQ

[6] = molecular target: T6, Alpha-2C adrenergic receptor (Homo sapiens) (UniProt P18825); experiment: Efficacy as percentage of the maximal effect observed for nonselective agonist UK-14304 in CHO cells expressing human Alpha-2C adrenergic receptor; format: functional, cell-based
T6 sequence (whole entry): T5 sequence (P18825 whole entry)

[7] = molecular target: T7, Alpha-1A adrenergic receptor (Homo sapiens, UniProt P35348); experiment: Agonist potency at Alpha-1 adrenergic receptor assayed in rat-1 fibroblasts expressing human Alpha-1 adrenergic receptor; format: functional; outline: as §1
T7 sequence (P35348 whole entry): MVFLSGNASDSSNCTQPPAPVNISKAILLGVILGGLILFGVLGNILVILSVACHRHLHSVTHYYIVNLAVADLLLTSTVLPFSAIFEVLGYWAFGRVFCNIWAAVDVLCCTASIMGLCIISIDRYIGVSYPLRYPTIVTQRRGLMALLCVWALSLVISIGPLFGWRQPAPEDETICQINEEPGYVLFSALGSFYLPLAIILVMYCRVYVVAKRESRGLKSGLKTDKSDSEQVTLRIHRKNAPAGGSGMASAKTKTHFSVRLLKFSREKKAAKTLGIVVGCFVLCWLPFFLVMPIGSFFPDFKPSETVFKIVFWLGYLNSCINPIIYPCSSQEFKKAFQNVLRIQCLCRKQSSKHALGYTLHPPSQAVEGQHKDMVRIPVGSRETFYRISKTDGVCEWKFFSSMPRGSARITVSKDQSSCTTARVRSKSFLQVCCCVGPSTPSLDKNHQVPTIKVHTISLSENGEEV

[8] = molecular target: T8, Alpha-1A adrenergic receptor (Homo sapiens) (UniProt P35348); experiment: Efficacy as % of the maximal effect observed for nonselective agonist phenylephrine in rat-1 fibroblasts expressing human Alpha-1 adrenergic receptor; format: functional; outline: as §1
T8 sequence (whole entry): T7 sequence (P35348 whole entry)

[9] = molecular target: T2, Alpha-1B adrenergic receptor; experiment: Affinity to human Alpha-1B adrenergic receptor determined by radioligand binding techniques from rat-1 fibroblasts membranes
[10] = molecular target: T7, Alpha-1A adrenergic receptor; experiment: Affinity to Alpha-1 adrenergic receptor determined by radioligand binding techniques from rat-1 fibroblasts membranes
[11] = molecular target: T9, Alpha-2B adrenergic receptor (Homo sapiens, UniProt P18089); experiment: Affinity to human Alpha-2B adrenergic receptor determined by radioligand binding techniques from chinese hamster ovary (CHO) cells; format: cell-based
T9 sequence (P18089 whole entry): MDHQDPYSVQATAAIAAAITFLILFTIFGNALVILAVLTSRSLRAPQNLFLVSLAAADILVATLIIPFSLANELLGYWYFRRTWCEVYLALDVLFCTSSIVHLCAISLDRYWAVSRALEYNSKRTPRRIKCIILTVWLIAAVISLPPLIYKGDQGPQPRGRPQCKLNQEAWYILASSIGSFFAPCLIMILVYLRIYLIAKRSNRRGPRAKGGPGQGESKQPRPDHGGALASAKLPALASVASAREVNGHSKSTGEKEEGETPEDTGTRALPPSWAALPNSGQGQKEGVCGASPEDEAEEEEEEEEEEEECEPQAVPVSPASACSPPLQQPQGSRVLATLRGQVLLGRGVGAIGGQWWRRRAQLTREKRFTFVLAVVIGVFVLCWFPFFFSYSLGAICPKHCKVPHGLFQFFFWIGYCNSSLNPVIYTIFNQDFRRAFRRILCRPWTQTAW

[12] = molecular target: T3, Alpha-1D adrenergic receptor; experiment: Affinity to human Alpha-1D adrenergic receptor determined by radioligand binding techniques from rat-1 fibroblasts membranes
[13] = molecular target: T5, Alpha-2C adrenergic receptor; experiment: Affinity to human Alpha-2C adrenergic receptor determined by radioligand binding techniques from chinese hamster ovary (CHO) cells; format: cell-based
[14] = molecular target: T4, Alpha-2A adrenergic receptor; experiment: Affinity to human Alpha-2A adrenergic receptor determined by radioligand binding techniques from chinese hamster ovary (CHO) cells; format: cell-based

| Max [1] | EC50 [2] | EC50 [3] | EC50 [4] | EC50 [5] | Max [6] | EC50 [7] | Ki [9] | Ki [10] | SMILES | Max [8] | Ki [11] | Ki [12] | Ki [13] | Ki [14] |
| --- | --- | --- | --- | --- | --- | --- | --- | --- | --- | --- | --- | --- | --- | --- |
| 88% |  |  |  |  |  |  |  |  | Cc1cc(C(C)(C)C)c(O)c(C)c1CC1=NCCN1 |  |  |  |  |  |
| 34% | > 100 µM | > 100 µM | > 10 µM | 2 µM | 87% | 0.158 µM | 11.2 µM | 1.12 µM | CS(=O)(=O)Nc1ccc(F)c([C@@H](O)CN)c1 [NS-49] | 109% |  |  |  |  |
| 29% | > 100 µM | > 100 µM | > 10 µM | 6.31 µM | 69% | > 100 µM | 2.14 µM | 0.617 µM | O=S1(=O)CCCc2cccc(NCC3=NCCN3)c21 |  |  | > 15.8 µM | 2.69 µM | 0.794 µM |

| SMILES | Max [1] | EC50 [2] | EC50 [3] | EC50 [4] | EC50 [5] | Max [6] | EC50 [7] | Ki [9] | Ki [10] | Max [8] | Ki [11] | Ki [12] | Ki [13] | Ki [14] |
| --- | --- | --- | --- | --- | --- | --- | --- | --- | --- | --- | --- | --- | --- | --- |
| COc1ccc(S(C)(=O)=O)c(NCC2=NCCN2)c1 | 16% | > 100 µM | > 100 µM | > 10 µM and 3.31 µM |  | 49% | 0.0141 µM | 4.57 µM | 1.62 µM | 102% | > 6.31 µM | 7.59 µM | > 5.01 µM | 3.63 µM |
